# Screens: PubChem, several laboratories
# MC4R barr agon – MC4R agonists recruiting beta-arrestin, primary screen, cell-based, luminescence, agonist arm of biased-ligand search; Melanocortin receptor 4 (Homo sapiens), P32245; U2OS MC4R beta-arrestin complementation; percent of melanotan II response, DMSO zero; activation, % at 8.9 µM; actives 0.98% (n = 360,000); AID 540308, 2011;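 active means activation above a per-plate cutoff, the mean activation of sample wells on that plate plus 3 SD, cut at about 8% in these data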
# Target sequence (P32245 whole entry, looked up): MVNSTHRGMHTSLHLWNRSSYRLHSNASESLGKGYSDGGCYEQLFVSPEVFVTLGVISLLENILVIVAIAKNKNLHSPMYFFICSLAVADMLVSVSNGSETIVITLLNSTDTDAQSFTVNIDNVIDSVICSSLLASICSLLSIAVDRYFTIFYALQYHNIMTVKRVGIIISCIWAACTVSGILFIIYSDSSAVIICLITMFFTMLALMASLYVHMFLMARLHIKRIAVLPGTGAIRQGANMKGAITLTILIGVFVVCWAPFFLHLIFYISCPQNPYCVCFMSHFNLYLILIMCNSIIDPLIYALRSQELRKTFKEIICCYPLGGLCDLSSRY
# MC4R antag cAMP – MC4R antagonists of cAMP signaling, primary screen, cell-based, TR-FRET, antagonist arm of biased-ligand search. Melanocortin receptor 4 (Homo sapiens), P32245. MC4R-expressing cells, MTII-stimulated cAMP, LANCE TR-FRET. inhibition, % at 6.5 µM. actives 0.48% (n = 360,000). AID 540295, 2011;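 active means inhibition above its plate's cutoff, the mean of tested wells on that plate plus 3 SD, cut at about 29% in these data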;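 further: 0% = Melanotan II alone and 100% = Melanotan II plus saturating MCL0020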
#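 Assay system: U2OS cells stably expressing human melanocortin 4 receptor (MC4R) / Dosing: 6.5 µM / Timing: compound 30 min, challenge 1 h, detection 1 h / Measured by: Eu-cAMP/anti-cAMP TR-FRET, emission 671 nm / Replicates: singlicate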
# SMARCA2 activ – SMARCA2 (BRM) function activators, primary screen, cell-based, luminescence, high throughput; activation, % at 9.1 µM; MG213 cells, MMTV-luciferase reporter, dexamethasone, overnight; actives 1% (n = 370,000); in the data active means activation above about 7.8%;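 further: 0% = vehicle wells and 100% = reference activator wells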
# CFTR F508del cor – F508del CFTR correction, initial screen, CFBE line, single point | CFBE cells, YFP halide quenching; stimulated with forskolin plus potentiator P3; % fluorescence drop versus neutral controls | activity (quench increase), % at 7.58 µM | actives 0.36% (n = 350,000) | AID 720511, 2013;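 active means mean added fluorescence quench of at least 8% versus neutral control, with both replicates also reaching 8%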;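 further: cells transiently co-express mutant CFTR-F508del with the halide-sensitive YFP; corrector assay measuring rescue of mutant channel to the surface after 24 h compound exposure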
# cAMP nonselect – nonselective cAMP signaling inhibitors, parental cells, counter-screen for MC4R biased antagonist project, cell-based, TR-FRET, U2OS, forskolin, triplicate; actives 26% (n = 1,600); inhibition, % at 6.5 µM; LANCE TR-FRET; shares compounds with MC4R antag cAMP; AID 602193, 2012;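 active means mean inhibition over triplicates above the low-control well mean plus 3 SD, set per campaign, cut at about 13% in these data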;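 further: signal is single emission at 671 nm which falls as cellular cAMP rises; 0% = forskolin-stimulated wells and 100% = buffer without forskolin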
# MC4R antag conf – MC4R cAMP antagonists, retest, confirmation, cell-based, TR-FRET; shares compounds with MC4R antag cAMP; MC4R-expressing cells, MTII-stimulated cAMP; inhibition, % at 6.5 µM; actives 27% (n = 1,600); AID 602195, 2012; in the data active means inhibition above about 29%;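 further: 0% = agonist stimulated wells alone and 100% = agonist stimulated wells plus saturating reference antagonist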
# Starred values were filed as active, the others as inactive; / = no result given; ! = not confirmed by another sample. This is a sample that favours compounds with a hit; in the whole collection about 2.1% have one here.
SMILES,MC4R barr agon,MC4R antag cAMP,SMARCA2 activ,CFTR F508del cor,cAMP nonselect,MC4R antag conf
Cc1ccc(S(=O)(=O)N(C)C[C@@H]2OCCCC[C@@H](C)Oc3ccc(NS(=O)(=O)c4c(C)noc4C)cc3C(=O)N([C@H](C)CO)C[C@@H]2C)cc1,1.0,34.3*,-3.0,1.8,-1.1,3.3
COc1ccccc1NCC(=O)N/N=C(\C)c1cccs1,1.8,39.8*,-3.2,-0.5,2.2,10.3
NS(=O)(=O)c1ccc(O)c(NC(=O)c2ccc([N+](=O)[O-])cc2)c1,-0.9,29.0*,0.2,-1.1,-6.1,-9.0
CCOC(=O)c1ccc(Nc2ncnc3ccccc23)cc1,5.5,-7.2,-1.4,-1.0,/,/
Cc1ccc(S(=O)(=O)Nc2ccc3c(c2)C(=O)N([C@H](C)CO)C[C@@H](C)[C@@H](CN(C)S(=O)(=O)c2ccc(F)cc2)O3)cc1,/,/,/,0.3,/,/
Cc1nc(C(=O)Nc2ccc(Cl)cc2)sc1C1(C)CC(c2cccc([N+](=O)[O-])c2)=NO1 (configuration not stated),0.2,9.4,-0.3,-2.3,/,/
O=C(C[C@H]1C[C@H]2c3cc(NC(=O)NC4CCCC4)ccc3O[C@H]2[C@@H](CO)O1)NCc1cc(F)ccc1F,/,/,/,-2.2,/,/
[N-]=[N+]=NCc1ccccc1C[C@]1(C(=O)N2CCOCC2)COC(c2ccc(OCCCO)cc2)=N1,/,/,/,-2.1,/,/
O=C(Nc1ccc(Cl)cc1Cl)c1ccc(-c2ccccc2)cc1,2.5,7.0,1.0,-2.7,/,/
CCC(=O)N1C[C@@H](C)[C@@H](OC)CN(C)C(=O)c2cc(NC(=O)c3cc(C)on3)ccc2OC[C@@H]1C,/,/,/,3.0,/,/
COC(=O)c1c(NC(=O)C2COc3ccccc3O2)sc2c1CCN(C(=O)OC)C2 (configuration not stated),1.4,31.1*,-0.9,-3.3,1.6,26.4
CC(=O)Nc1ccccc1NC(=O)C/C(C)=N/NC(=O)c1ccccn1,-2.1,8.9,6.0,/,/,/
CCCCC(=O)OCC(=O)c1cc(C)n(-c2c(C)n(C)n(-c3ccccc3)c2=O)c1C,0.3,30.7*,-1.6,1.6,0.1,0.3
Cc1c(Cl)sn(-c2ccc(Cl)cc2)c1=O,0.4,72.8*,-3.4,-10.9,13.0,69.9*
C[C@@H]1CCCCO[C@@H](CN(C)S(=O)(=O)c2ccccc2)[C@@H](C)CN([C@H](C)CO)C(=O)c2cc(NC(=O)c3ccncc3)ccc2O1,/,/,/,-3.3,/,/
COc1cc(/C=C2/C(=N)N3C=CSC3=NC2=O)ccc1OCCOc1ccc(NC(C)=O)cc1,0.6,7.3,1.2,-1.4,/,/
CCOC(=O)Cc1csc(NC(=O)CSc2nc(-c3ccccc3)c(C#N)c(=O)[nH]2)n1,1.2,12.3,-3.7,-1.7,/,/
CC(=O)Nc1ccc(-c2nnc(SCC(=O)Nc3ccc4c(c3)oc3ccccc34)n2C)cc1,0.5,0.0,-1.2,/,/,/
COCC(=O)N1CC2(CN(C(C)=O)C2)c2c([nH]c3cc(OC)ccc23)[C@@H]1CO,/,/,/,-0.2,/,/
COc1cc(/C=N/NC(=O)CCn2c3ccccc3c3ccccc32)cc(OC)c1OC,7.3,-6.6,0.6,/,/,/
C[C@H]1CN([C@@H](C)CO)C(=O)c2cccc(NC(=O)c3cnccn3)c2O[C@H]1CN(C)Cc1ccc(Cl)c(Cl)c1,/,/,/,-3.4,/,/
CCOC(=O)C1(Cc2cccc(F)c2)CCN(Cc2cnn(CC)c2)CC1,0.9,28.9*,-1.2,-0.5,3.8,13.2
O=C(COC(=O)c1ccc(NS(=O)(=O)c2cccs2)cc1O)Nc1nc2ccccc2s1,1.0,30.9*,3.0,-2.4,4.6,4.8
N#Cc1c(-c2cccs2)nc(SCc2ccc(Cl)cc2)[nH]c1=O,-0.4,57.7*,-2.4,-2.0,42.6*,79.6*
CC(CCc1ccccc1)NC(=O)COC(=O)c1ccc(S(C)(=O)=O)c([N+](=O)[O-])c1 (configuration not stated),-2.7,69.8*,0.3,-3.6,32.2*,55.5*
SMILES,MC4R barr agon,MC4R antag cAMP,SMARCA2 activ,CFTR F508del cor,cAMP nonselect,MC4R antag conf
CCOC(=O)COc1ccc2c(=O)c(-c3ccccc3)coc2c1,-0.9,39.2*,-2.9,-1.0,19.4*,43.1*
COc1ccc(Nc2nc(-c3cccs3)nc3ccccc23)cc1,0.8,4.4,-1.7,/,/,/
CC(C)n1nnnc1SCC(=O)c1ccc2c(c1)OCCO2,-2.1,3.1,5.5,/,/,/
N#CC1(NC(=O)Cn2ncc(Cl)c(Cl)c2=O)CCCCC1,-2.9,34.6*,-8.5,-8.1,25.4*,36.8*
CC(C)c1nnc(NC(=O)c2nc(S(=O)(=O)Cc3ccc(F)cc3)ncc2Cl)s1,-2.6,56.0*,-13.9,1.6,15.6*,39.2*
O=C(COc1ccc2ccccc2c1)N1CCN(C(=O)c2ccc([N+](=O)[O-])cc2)CC1,0.3,31.8*,0.5,0.5,2.3,6.9
c1ccc(-c2nc3c([nH]2)CCc2nonc2-3)cc1,-2.2,29.2*,2.9,-4.1,0.6,-2.5
O=C(Nc1ccccc1F)N[C@H]1C=C[C@@H](CC(=O)N2CCCCC2)O[C@@H]1CO,/,/,/,4.2,/,/
O=C(Cc1ccccn1)NCC[C@H]1CC[C@H](NC(=O)Nc2ccc(Cl)cc2)[C@H](CO)O1,/,/,/,3.5,/,/
CNC(=O)C[C@@H]1CC[C@@H]2[C@@H](COc3ccc(NC(=O)Nc4ccc(F)c(F)c4)cc3C(=O)N2C)O1,/,/,/,-1.6,/,/
COc1ccc([N+](=O)[O-])c(S(=O)(=O)c2ccccc2)n1,-4.1,28.8*,-8.6,5.1,28.6*,25.3
CCOC(=O)/C=C/C(=O)Nc1cccc([N+](=O)[O-])c1,-4.7,34.2*,/,/,25.8*,60.1*
COc1cccc(Nc2nc(-c3cccs3)nc3ccccc23)c1,-1.2,31.7*,-1.2,2.4,7.9,16.6
CCOc1ccc(NC(=O)c2ccccc2NC(=O)CN(C)CC(=O)Nc2ccc(C)cc2)cc1,0.0,8.0,-1.6,/,/,/
CCCNC(=O)C[C@H]1C[C@H]2c3cc(NC(=O)Nc4ccc(F)cc4)ccc3O[C@H]2[C@H](CO)O1,/,/,/,-0.9,/,/
CC(=O)N1N=C(c2ccc(C)cc2)CC1c1ccco1 (configuration not stated),-0.8,29.5*,-0.8,0.8,12.5,2.5
CCOc1ccc2c(ccc(/C=C/c3cc(C)c4cccnc4c3O)[n+]2C)c1,0.9,50.1*,/,/,-9.1,38.2*
